Measurements as given in paper PMC2858063 (Steroids, 2010).
Entries after “also recorded” stand apart in the source; their conditions may differ. Read-outs that look alike come from different tables or passages of the source.

Columns and labels:
hu-mPRα [1] = target: T1, hu-mPRα (Homo sapiens, UniProt Q86WK9); experiment: hu-mPRα steroid binding assay; settings: for RBA (Relative Binding Affinity): compared with progesterone (=100), human mPRα; for binding to hu-mPRα (in words): this study, Fig. 1, Table 1
T1 sequence (Q86WK9 1-346): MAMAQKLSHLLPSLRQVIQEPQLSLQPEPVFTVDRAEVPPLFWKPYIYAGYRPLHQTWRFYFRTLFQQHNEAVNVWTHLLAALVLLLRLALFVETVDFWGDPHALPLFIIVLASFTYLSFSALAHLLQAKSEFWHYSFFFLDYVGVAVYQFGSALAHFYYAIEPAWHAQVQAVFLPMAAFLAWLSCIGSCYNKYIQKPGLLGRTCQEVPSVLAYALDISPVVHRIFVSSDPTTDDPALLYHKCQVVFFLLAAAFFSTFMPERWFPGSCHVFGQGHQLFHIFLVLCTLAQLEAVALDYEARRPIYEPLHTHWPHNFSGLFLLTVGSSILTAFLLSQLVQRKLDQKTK

human nPR [2] = target: T2, human nPR (Homo sapiens, UniProt P06401); experiment: nPR steroid binding assay; settings: that of progesterone
T2 sequence (P06401 679-933 limits assumed): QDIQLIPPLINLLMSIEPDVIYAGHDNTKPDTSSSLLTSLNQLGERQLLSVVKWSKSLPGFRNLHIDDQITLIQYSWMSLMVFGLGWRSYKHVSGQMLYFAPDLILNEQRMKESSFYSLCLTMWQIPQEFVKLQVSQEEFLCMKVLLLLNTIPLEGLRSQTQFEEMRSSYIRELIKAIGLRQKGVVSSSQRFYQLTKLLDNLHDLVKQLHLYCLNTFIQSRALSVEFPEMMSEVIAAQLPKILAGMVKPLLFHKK

hu-mPRα [3] = target: T1, hu-mPRα; experiment: MAPK activation assay; assay type: cell-based; settings: 100 nM, 10 min, mPRα-transfected MDA-MB-231 cells
In short: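 Control and mPRα-transfected MDA-MB-231 cells were serum-starved 5–6 days, then treated 10 min with progestins (100 nM; 1–100 nM for concentration-response), with EGF as positive control. Lysis was in RIPA buffer plus protease inhibitors. Lysate (10 μg/lane, non-reducing) ran on duplicate SDS gels, was blotted, and was probed for total or phospho-p42/44 with rabbit monoclonals, then HRP anti-rabbit 1 h. Detection was by chemiluminescence on film. Runs were repeated 3–4 times, with statistics versus vehicle.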

hu-mPRα [4] = target: T1, hu-mPRα; settings: cited from earlier work; for binding affinity for nPR compared with mPRα: selectivity in words
human nPR [5] = target: T2, human nPR; settings: cited from earlier work; for pIC50 (mean): 50% displacement of [3H] Org 2058, extracted from log RBA; for logRBA: RBA (%) compared with that of Org 2058 (=100%)

| Compound | RBA (Relative Binding Affinity) (hu-mPRα [1]) | binding to hu-mPRα (in words) (hu-mPRα [1]) | pIC50 (mean) (human nPR [5]) | logRBA (human nPR [5]) | further results |
| --- | --- | --- | --- | --- | --- |
| 3,20-dioxopregn-4-ene-18-carbonitrile | 1.8% | low binding affinities | – | – | – |
| 18a-methylprogesterone [18a-Methylprogesterone (Org OE 64-0)] | 2009% | affinities higher than that of progesterone | – | – | relative binding affinity for nPR (human nPR [2]): 20.8%; MAPK activation (phosphorylation of ERK) (hu-mPRα [3]): mPRα agonists |
| C#CC1(O)CC[C@H]2[C@@H]3CCC4=CC(=O)CC[C@@H]4[C@H]3CC[C@@]21CC (mixture of isomers) [norgestrel] | – | – | – | – | binding affinity for nPR compared with mPRα (hu-mPRα [4]): greater binding affinity for nPR than mPRα |
| CC(=O)[C@H]1CC[C@H]2[C@@H]3CCC4=CC(=O)[C@H](O)C[C@]4(C)[C@H]3CC[C@]12C [2α-hydroxyprogesterone] | – | – | – | – | binding to hu-mPRα (in words) (hu-mPRα [4]; earlier series): poor binding |
| CC(=O)[C@H]1CC[C@H]2[C@@H]3CCC4=CC(=O)[C@H](C#N)C[C@]4(C)[C@H]3CC[C@]12C [3,20-Dioxopregn-4-ene-2α-carbonitrile] | <1% | inactivity | – | – | – |
| CC(=O)[C@H]1CC[C@H]2[C@@H]3CC[C@H]4C[C@H](O)CC[C@]4(C)[C@H]3CC[C@]12C [3α-Hydroxy-5α-pregnan-20-one] | 7.6% | – | – | – | IC50 (hu-mPRα [1]): 1150 nM |
| CC(=O)[C@H]1CC[C@H]2[C@@H]3CC[C@H]4C[C@@H](O)CC[C@]4(C)[C@H]3CC[C@]12C [3β-Hydroxy-5α-pregnan-20-one] | – | absence of binding | – | – | – |
| C[C@]12CC[C@H]3[C@@H](CC[C@H]4CC(=O)CC[C@@H]43)[C@@H]1CC[C@@H]2O [5α-Dihydronandrolone] | – | – | 6.50 | −0.22 | – |
| C[C@]12CCC(=O)C[C@@H]1CC[C@@H]1[C@@H]2CC[C@]2(C)[C@@H](O)CC[C@@H]12 [5α-Dihydrotestosterone (DHT), 5α-Dihydrotestosterone] | – | – | 6.16 | −0.56 | – |
| CC(=O)S[C@@H]1CC2=CC(=O)CC[C@]2(C)[C@H]2CC[C@]3(C)[C@@H](C(C)=O)CC[C@H]3[C@H]12 [7α-Acetylthioprogesterone (Org 33718-0), 7α-Acetylthioprogesterone] | <1% | – | – | – | – |
| CC(=O)[C@H]1CC[C@H]2[C@@H]3CCC4=CC(=O)CC[C@]4(C)[C@H]3[C@@H](O)C[C@]12C [11β-hydroxyprogesterone] | – | – | – | – | lower binding affinity relative to progesterone (hu-mPRα [4]; mPRα, observed earlier): 10 fold |
| CCC1CC2C3CCC4=CC(=O)CCC4C3CCC2(C)C1C(=O)CO (stereo not drawn) [16α-ethyl-21-hydroxy-19-norpregn-4-ene-3,20-dione] | – | – | – | 2.00 | binding to hu-mPRα (in words) (hu-mPRα [4]; earlier series): poor binding affinities; binding affinity for nPR compared with mPRα (hu-mPRα [4]): greater binding affinity for nPR than mPRα |
| CCCCCC(=O)O[C@]1(C(C)=O)CC[C@H]2[C@@H]3CCC4=CC(=O)CC[C@]4(C)[C@H]3CC[C@@]21C [17-Caproylprogesterone] | 4.4% | – | – | – | – |
| C[C@]12CC[C@H]3[C@@H](CCC4=CC(=O)CC[C@@]43C)[C@@H]1CC[C@H]2O [17-Epitestosterone] | 2.8% | – | – | – | – |
| CC[C@]1(O)CC[C@H]2[C@@H]3CCC4=CC(=O)CC[C@@H]4[C@H]3CC[C@@]21C [17-Hydroxy-19-nor-17α-pregn-4-en-3-one] | – | – | 8.24 | 1.52 | – |
| C[C@@H]1C=C2CC(=O)CC[C@]2(C)[C@H]2CC[C@]3(C)[C@@H](O)CC[C@H]3[C@H]12 [17β-Hydroxy-7α-methylandrost-5-en-3-one] | 3.0% | – | – | – | IC50 (hu-mPRα [1]): 2880 nM; decrease in binding relative to testosterone (hu-mPRα [1]; mPRα, compared with testosterone of ref 10): 10 fold |
| CC(C)[C@@H]1C[C@H]2[C@@H]3CCC4=CC(=O)CC[C@@H]4[C@H]3CC[C@]2(C)[C@H]1O [17β-Hydroxy-16α-isopropylestr-4-en-3-one] | – | – | 7.72 | 1.00 | – |
| C[C@]1(O)CC[C@H]2[C@@H]3CCC4=CC(=O)CC[C@@H]4[C@H]3CC[C@@]21C [17β-Hydroxy-17α-methylestr-4-en-3-one] | – | – | 7.66 | 0.94 | – |

| Compound | RBA (Relative Binding Affinity) (hu-mPRα [1]) | binding to hu-mPRα (in words) (hu-mPRα [1]) | pIC50 (mean) (human nPR [5]) | logRBA (human nPR [5]) | further results |
| --- | --- | --- | --- | --- | --- |
| CC(=O)[C@H]1CC[C@H]2[C@@H]3CCC4=CC(=O)CC[C@]4(CO)[C@H]3CC[C@]12C [19-Hydroxyprogesterone] | 0.7% | low binding affinities | – | – | – |
| CC(=O)[C@H]1CC[C@H]2[C@@H]3CCC4=CC(=O)CC[C@@H]4[C@H]3CC[C@]12C [19-Norprogesterone] | – | – | 8.53 | 1.81 | binding affinity for nPR compared with mPRα (hu-mPRα [4]): greater binding affinity for nPR than mPRα |
| C=CC[C@]1(O)CC[C@H]2[C@@H]3CCC4=CCCC[C@@H]4[C@H]3CC[C@@]21C [Allylestrenol] | – | – | 7.04 | 0.32 | – |
| C[C@]12CCC(=O)C=C1CC[C@@H]1[C@@H]2CC[C@]2(C)C(=O)CC[C@@H]12 [Androst-4-ene-3,17-dione] | – | unable to bind | 6.02 | −0.70 | – |
| C[C@]12CCC(=O)C=C1CC[C@@H]1[C@@H]2CC[C@@]2(C)[C@H]1CC[C@]2(O)C(=O)CO [Cortexolone (11-deoxycortisol), 11-deoxycortisol] | 1.8% | less potent than deoxycorticosterone | – | – | IC50 (hu-mPRα [1]): 4850 nM |
| C[C@]12CCC(=O)C=C1CC[C@@H]1[C@@H]2[C@@H](O)C[C@@]2(C)[C@H]1CC[C@]2(O)C(=O)CO [Cortisol (hydrocortisone), Cortisol] | – | complete loss of affinity | – | – | – |
| C[C@]12CC[C@@H]3c4ccc(O)cc4CC[C@H]3[C@@H]1CC[C@@H]2O [Estradiol-17β] | – | no binding affinity | – | – | – |
| C#C[C@]1(O)CC[C@H]2[C@@H]3CCC4=CC(=O)CC[C@]4(C)[C@H]3CC[C@@]21C [Ethisterone] | – | – | – | – | binding affinity for nPR compared with mPRα (hu-mPRα [4]): greater binding affinity for nPR than mPRα |
| CC[C@]1(O)CC[C@H]2[C@@H]3CCC4=CCCC[C@@H]4[C@H]3CC[C@@]21C [Ethylestrenol] | – | – | 7.21 | 0.49 | – |
| C#C[C@]1(O)CC[C@H]2[C@@H]3CCC4=CCCC[C@@H]4[C@H]3CC[C@@]21C [Lynestrenol] | – | – | 6.95 | 0.23 | – |
| CC#C[C@]1(O)CC[C@H]2[C@@H]3CCC4=CC(=O)CCC4=C3[C@@H](c3ccc(N(C)C)cc3)C[C@@]21C [Mifepristone] | – | – | – | – | binding to hu-mPRα (in words) (hu-mPRα [4]; earlier series, listed as RU486): little or no affinity; also recorded: does not bind |
| C[C@]12CC[C@H]3[C@@H](CCC4=CC(=O)CC[C@@H]43)[C@@H]1CC[C@@H]2O [Nandrolone, 19-nortestosterone] | – | – | 7.20 | 0.48 | – |
| CC(=O)[C@H]1CC[C@H]2[C@@H]3CCC4=CC(=O)C=C[C@]4(C)[C@H]3CC[C@]12C [Pregna-1,4-diene-3,20-dione] | 93.5% | little or no influence relative to the progesterone response | – | – | IC50 (hu-mPRα [1]): 93.5 nM |
| CC(=O)[C@H]1CC[C@H]2[C@@H]3C=CC4=CC(=O)CC[C@]4(C)[C@H]3CC[C@]12C [Pregna-4,6-diene-3,20-dione] | 98.9% | little or no influence relative to the progesterone response | – | – | IC50 (hu-mPRα [1]): 88.4 nM |
| CC(=O)[C@H]1CC[C@H]2[C@@H]3CCC4=CC(=O)CC[C@]4(C)[C@H]3CC[C@]12C [Progesterone] | – | – | – | – | IC50 (hu-mPRα [1]): 87.4 nM |
| CCC(=O)[C@@]1(C)CC[C@H]2[C@@H]3CCC4=CC(=O)CCC4=C3CC[C@@]21C [Promegestone] | – | – | 8.90 | 2.18 | binding to hu-mPRα (in words) (hu-mPRα [4]; earlier series, listed as R5020): little or no affinity; also recorded: poor binding affinities |
| C[C@]12CC[C@H]3[C@@H](CCC4=CC(=O)CC[C@@]43C)[C@@H]1CC[C@@H]2O [Testosterone] | – | – | 6.02 | −0.70 | RBA for hu-mPRα (hu-mPRα [4]; progesterone = 100 %, earlier series): 22.4% |
| C#C[C@]1(O)CC[C@H]2[C@@H]3CCC4=CC(=O)CC[C@@H]4[C@H]3CC[C@@]21C [norethisterone] | – | – | – | – | binding affinity for nPR compared with mPRα (hu-mPRα [4]): greater binding affinity for nPR than mPRα |
